The source of these data is ChEMBL document CHEMBL1124852, “Synthesis of 3-arylecgonine analogues as inhibitors of cocaine binding and dopamine uptake” (J Med Chem, 1990).

Test [1] has as its target Sodium-dependent dopamine transporter (Bos taurus, UniProt P27922). Description: Competitive inhibition against [3H]cocaine binding to cocaine receptor in bovine striatal tissue. Type of test: tissue-based, Striatum. The method, boiled down: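 Bovine striatum (caudate, putamen, globus pallidus, nucleus accumbens) homogenised in ice-cold 10 mM Na2HPO4 with 0.32 M sucrose, pH 7.4. Pelleted twice at 17000g for 20 min and resuspended to about 3.0 mg/mL protein (Lowry). [3H]cocaine (29.7 Ci/mmol) binding measured by filtration. Triplicates; mean of three experiments; IC50 by log-logit transformation.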

The species entered for a further test is Bos taurus. Description: Competitive inhibition against [3H]dopamine uptake in bovine striatal tissue. Type of test: functional, Striatum. An outline of the steps:
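Striatal P2 synaptosomes prepared in ice-cold 0.3 M sucrose with […], pH 7.4 (3000g for 10 min, then supernatant at 17000g for 20 min). [3H]dopamine (30 Ci/mmol) uptake read by filtration at 37 °C; nonspecific uptake measured at 4 °C. Run in triplicate; mean of three experiments; IC50 from log-logit transformation.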

Sequence of Sodium-dependent dopamine transporter (P27922 whole entry): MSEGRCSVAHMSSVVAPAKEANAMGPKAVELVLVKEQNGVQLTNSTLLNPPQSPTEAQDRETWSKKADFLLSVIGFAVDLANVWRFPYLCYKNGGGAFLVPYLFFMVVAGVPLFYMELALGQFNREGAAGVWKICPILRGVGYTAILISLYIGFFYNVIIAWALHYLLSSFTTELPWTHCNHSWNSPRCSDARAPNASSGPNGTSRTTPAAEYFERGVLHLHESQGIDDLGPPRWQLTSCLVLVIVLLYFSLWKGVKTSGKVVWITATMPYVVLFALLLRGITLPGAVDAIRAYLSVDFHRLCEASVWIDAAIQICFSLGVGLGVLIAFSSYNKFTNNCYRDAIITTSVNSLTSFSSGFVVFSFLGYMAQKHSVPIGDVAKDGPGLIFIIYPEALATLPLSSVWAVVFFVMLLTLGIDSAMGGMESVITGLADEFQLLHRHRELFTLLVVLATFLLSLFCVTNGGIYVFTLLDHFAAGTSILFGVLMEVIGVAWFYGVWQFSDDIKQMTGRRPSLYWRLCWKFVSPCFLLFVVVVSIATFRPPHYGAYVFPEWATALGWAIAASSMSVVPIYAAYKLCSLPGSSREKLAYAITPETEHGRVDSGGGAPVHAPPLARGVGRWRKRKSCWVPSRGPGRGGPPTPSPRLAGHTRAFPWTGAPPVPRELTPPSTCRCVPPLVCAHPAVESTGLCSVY

The term IC50 denotes the concentration that inhibits the measured activity by half. High values mean weaker potency, low ones greater potency. Turning to `COC(=O)C1C(c2ccc(N)cc2)CC2CCC1N2C` (stereo not drawn), the IC50 in test [1] was 192 nM; in the test filed under Bos taurus (Bos taurus, Striatum), 557 nM.
As for `COC(=O)[C@@H]1C2CC[C@H](C[C@@H]1c1ccccc1)N2C` (mixture of isomers; form 1), the IC50 came to 22 nM in test [1] and 133 nM in the test filed under Bos taurus.
In the case of `COC(=O)[C@@H]1C2CC[C@H](C[C@@H]1c1ccccc1)N2C` (mixture of isomers; form 2), the IC50 in test [1] was 1200 nM; in the test listed under Bos taurus, 2100 nM.
As to `COC(=O)C1C(c2ccc([N+](=O)[O-])cc2[N+](=O)[O-])CC2CCC1N2C` (racemic), the IC50 was determined as 11000 nM in test [1] and 30000 nM in the test listed under Bos taurus (Bos taurus, Striatum).
